“And” between values parts separate entries of the source, which are not always exact repeats. Equal values may be shown once.
What was measured:
[1] = target: Delta-type opioid receptor (Homo sapiens, UniProt P41143); experiment: Binding affinity for opioid receptor type, human Opioid receptor delta 1 expressed in membrane homogenates of COS-1 or CHO cells; assay type: cell-based
[2] = target: T1, Nociceptin receptor (Homo sapiens, UniProt P41146); experiment: Binding affinity for opioid receptor like type, human Opioid receptor like 1 expressed in membrane homogenates of COS-1 or CHO cells; assay type: cell-based
[3] = target: T2, Mu-type opioid receptor (Homo sapiens, UniProt P35372); experiment: Binding affinity for opioid receptor type, human Opioid receptor mu 1 expressed in membrane homogenates of COS-1 or CHO cells; assay type: cell-based
[4] = target: T3, Kappa-type opioid receptor (Homo sapiens, UniProt P41145); experiment: Binding affinity for opioid receptor type, human Opioid receptor kappa 1 expressed in membrane homogenates of COS-1 or CHO cells; assay type: cell-based
[5] = target: T2, Mu-type opioid receptor; experiment: Stimulation of [35S]GTP-gamma-S, binding using COS-human Opioid receptor mu 1 membranes; assay type: functional
How it was run: (§1)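 Agonist-stimulated [35S]GTPγS binding to 5 μg membranes from COS cells transiently expressing human KOR or MOR. Incubation was 1 h at 30 °C with 0.2 nM [35S]GTPγS, GDP and increasing ligand concentrations, giving concentration–response data. Mean ± SEM of at least two separate experiments, each in triplicate.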

[6] = target: T3, Kappa-type opioid receptor; experiment: Stimulation of [35S]GTP-gamma-S, binding using COS-human Opioid receptor kappa 1 membranes; assay type: functional; how it was run: as §1
[7] = target: T2, Mu-type opioid receptor; experiment: Maximal activation of [35S]GTP-gamma-S, binding using COS-human Opioid receptor mu 1 membranes; assay type: functional
How it was run: (§2)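 Membranes (5 μg) from COS cells transiently transfected with human KOR or MOR, incubated 1 h at 30 °C with 0.2 nM [35S]GTPγS, GDP and increasing ligand concentrations. Maximal activation is given as percentage of basal [35S]GTPγS binding. Mean ± SEM of at least two separate experiments, each in triplicate.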

[8] = target: T3, Kappa-type opioid receptor; experiment: Maximal activation of [35S]GTP-gamma-S, binding using COS-human Opioid receptor kappa 1 membranes; assay type: functional; how it was run: as §2
[9] = target: T1, Nociceptin receptor

T3 sequence (P41145 whole entry): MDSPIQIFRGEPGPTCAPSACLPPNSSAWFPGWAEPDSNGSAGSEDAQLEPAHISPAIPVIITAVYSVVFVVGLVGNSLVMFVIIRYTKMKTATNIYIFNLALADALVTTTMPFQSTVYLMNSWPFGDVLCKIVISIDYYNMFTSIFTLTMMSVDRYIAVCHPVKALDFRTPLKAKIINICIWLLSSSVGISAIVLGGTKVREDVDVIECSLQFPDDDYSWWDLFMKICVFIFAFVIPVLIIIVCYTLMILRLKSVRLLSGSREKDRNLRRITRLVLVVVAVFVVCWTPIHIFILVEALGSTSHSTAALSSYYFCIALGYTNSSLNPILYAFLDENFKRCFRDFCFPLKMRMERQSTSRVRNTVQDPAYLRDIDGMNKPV
Chain of Delta-type opioid receptor (P41143 whole entry): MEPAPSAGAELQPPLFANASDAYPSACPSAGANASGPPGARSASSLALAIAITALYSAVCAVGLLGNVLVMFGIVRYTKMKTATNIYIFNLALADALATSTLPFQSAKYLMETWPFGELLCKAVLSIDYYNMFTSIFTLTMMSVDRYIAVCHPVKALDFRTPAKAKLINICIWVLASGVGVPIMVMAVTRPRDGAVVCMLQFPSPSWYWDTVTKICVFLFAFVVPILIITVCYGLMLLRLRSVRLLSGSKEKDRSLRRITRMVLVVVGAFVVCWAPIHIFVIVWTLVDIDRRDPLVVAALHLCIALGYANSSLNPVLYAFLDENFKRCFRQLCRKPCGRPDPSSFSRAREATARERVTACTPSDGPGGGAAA
T1 sequence (P41146 whole entry): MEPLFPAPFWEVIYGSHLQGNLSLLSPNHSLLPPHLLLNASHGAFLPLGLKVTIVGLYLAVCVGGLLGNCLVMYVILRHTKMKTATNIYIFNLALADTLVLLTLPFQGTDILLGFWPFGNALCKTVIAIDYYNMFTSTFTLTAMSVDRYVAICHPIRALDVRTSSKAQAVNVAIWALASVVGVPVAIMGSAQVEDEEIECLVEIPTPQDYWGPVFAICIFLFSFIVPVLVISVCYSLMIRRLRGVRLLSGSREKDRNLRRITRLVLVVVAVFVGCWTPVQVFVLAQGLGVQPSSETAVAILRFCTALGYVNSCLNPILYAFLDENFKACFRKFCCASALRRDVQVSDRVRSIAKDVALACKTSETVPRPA
T2 sequence (P35372 whole entry): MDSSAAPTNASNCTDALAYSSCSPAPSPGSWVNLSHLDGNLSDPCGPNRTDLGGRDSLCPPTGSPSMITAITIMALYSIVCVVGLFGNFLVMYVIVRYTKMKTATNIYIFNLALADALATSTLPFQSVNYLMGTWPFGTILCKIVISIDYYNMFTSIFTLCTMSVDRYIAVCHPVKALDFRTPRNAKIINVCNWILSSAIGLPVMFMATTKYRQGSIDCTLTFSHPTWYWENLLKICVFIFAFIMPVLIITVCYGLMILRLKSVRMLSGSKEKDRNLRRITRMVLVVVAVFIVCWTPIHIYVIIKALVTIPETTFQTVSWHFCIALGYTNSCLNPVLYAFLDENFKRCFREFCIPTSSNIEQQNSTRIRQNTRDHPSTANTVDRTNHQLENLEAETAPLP

Compound	Ki [1] [nM]	Ki [2] [nM]	Ki [3] [nM]	Ki [4] [nM]	EC50 [5] [nM]	Ki ([1]; cos-1) [nM]	Ki ([2]; cos-1) [nM]	Ki ([3]; cos-1) [nM]	EC50 [6] [nM]	Ki ([4]; cos-1) [nM]	Activity [7] [%]	Activity [8]	Ke [9] [nM]
CC(=O)N[C@@H](CCCN=C(N)N)C(=O)N[C@H](CC1CCCCC1)C(=O)N[C@@H](Cc1ccccc1)C(=O)N1[C@H](C(=O)N[C@H](CCCN=C(N)N)C(=O)N[C@H](Cc2ccc(Cl)cc2)C(N)=O)CC[C@@H]1C(C)(C)C	2340	1700	368	282	–	–	–	–	–	–	–	–	–
CC(=O)N[C@@H](CCCNC(=N)N)C(=O)N[C@H](CC1CCCCC1)C(=O)N[C@H]1CC[C@H]2CC[C@@H](C(=O)N[C@H](CCCNC(=N)N)C(=O)N[C@H](Cc3ccc(Cl)cc3)C(N)=O)N2C1=O	–	–	–	–	1400	5200	44	75	> 1000	190	–	–	–
CC(=O)N[C@@H](CCCN=C(N)N)C(=O)N[C@H](CC1CCCCC1)C(=O)N[C@H]1C[C@H]2CCC[C@@H](C(=O)N[C@H](CCCN=C(N)N)C(=O)N[C@H](Cc3ccc(Cl)cc3)C(N)=O)N2C1=O	–	–	–	–	–	10900	2130	2700	–	1080	–	–	–
CC(=O)N[C@@H](CCCN=C(N)N)C(=O)NC(CC1CCCCC1)C(=O)NC1CC[C@H]2CCC[C@@H](C(=O)N[C@H](CCCN=C(N)N)C(=O)NC(Cc3ccc(Cl)cc3)C(N)=O)N2C1=O (stereo in doubt)	7050	35	496	441	2800	–	–	–	> 1000	–	141	117%	–
CC(=O)N[C@@H](CCCN=C(N)N)C(=O)NC(CC1CCCCC1)C(=O)N[C@H]1CC[C@@H]2SC[C@H](C(=O)N[C@H](CCCN=C(N)N)C(=O)NC(Cc3ccc(Cl)cc3)C(N)=O)N2C1=O (stereo in doubt)	–	–	–	–	–	222	34	53	–	78	–	–	40
CC(=O)N[C@@H](CCCN=C(N)N)C(=O)NC(CC1CCCCC1)C(=O)N[C@H]1CC[C@H]2SC[C@@H](C(=O)N[C@H](CCCN=C(N)N)C(=O)NC(Cc3ccc(Cl)cc3)C(N)=O)N2C1=O (stereo in doubt)	–	–	–	–	–	–	–	–	–	–	207	122% and 120%	400
